Reference: ChEMBL document CHEMBL4699441, “Identification and Preclinical Evaluation of the Bicyclic Pyrimidine γ-Secretase Modulator BMS-932481” (ACS Med Chem Lett, 2019)
Values after ≈ are worked out from the molar mass of the structure shown. Active and inactive are the calls of the source. The calls are words filed in the database; no cut-off is given here.

Experiments:
[1] = Toxicity in rat assessed as reduction in food consumption at 100 mg/kg, po administered for 2 week; assay type: organism-based; settings: in vivo, 336 h, time 2 weeks
[2] = Inhibition of amyloid beta (x to 42) secretion in human H4 cells overexpressing APP incubated for overnight by HTRF analysis; assay type: functional, cell-based
[3] = Volume of steady state distribution in Beagle dog at 1 mg/kg, iv measured up to 24 hrs by LC-MS/MS analysis; assay type: ADME, organism-based, Canis lupus familiaris; settings: in vivo
Summary of the method: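 Male Beagle dog or male cynomolgus monkey; 1 mg/kg as 5 min iv infusion in 9:1 PEG:EtOH; n = 3; volume of distribution at steady state.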

[4] = Plasma concentration in Harlan Sprague-Dawley rat at 10 mg/kg, po measured after 5 hrs; assay type: ADME, organism-based
[5] = Octanol/water partition coefficient, logD of the compound at pH 7.4 by shake flask method; assay type: physicochemical
[6] = Aqueous solubility of the compound at pH 1; assay type: physicochemical; settings: buffer
[7] = AUC (0 to 24 hrs) in Harlan Sprague-Dawley rat incubated for 24 hrs by LC-MS/MS analysis; assay type: ADME; parameters: time 24 hrs; settings: in vivo
[8] = Oral bioavailability in cynomolgus monkey at 1 mg/kg dosed as nano suspension measured up to 24 hrs by LC-MS/MS analysis; assay type: ADME, organism-based, Macaca fascicularis; settings: in vivo
Summary of the method: (§1)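 Oral dosing as a nanosuspension in Sprague–Dawley rat, male Beagle dog and male cynomolgus monkey; dogs pretreated with pentagastrin.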

[9] = Hemodynamic activity in unconscious telemeterized rabbit assessed as decrease in heart rate at >= 10 mg/kg; assay type: ADME, organism-based, Oryctolagus cuniculus; settings: in vivo
[10] = Volume of steady state distribution in Sprague-Dawley rat at 2 mg/kg, iv measured up to 24 hrs by LC-MS/MS analysis; assay type: ADME, organism-based; settings: in vivo
Summary of the method: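 Sprague–Dawley rats; 2 mg/kg given as 5 min iv infusion in 9:1 PEG:EtOH; n = 5; volume of distribution at steady state.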

[11] = Hemodynamic activity in conscious telemeterized rat assessed as change in blood pressure at >= 10 mg/kg; assay type: ADME, organism-based; settings: in vivo
[12] = Dissociation constant, pKa of compound by spectrophotometric analysis; assay type: physicochemical
[13] = target: T1, PXR (NR1I2) (Homo sapiens, UniProt O75469); test: Transactivation of PXR (unknown origin) assessed as CYP450 induction relative to 10 uM rifampicin; assay type: ADME
T1 sequence (O75469 whole entry): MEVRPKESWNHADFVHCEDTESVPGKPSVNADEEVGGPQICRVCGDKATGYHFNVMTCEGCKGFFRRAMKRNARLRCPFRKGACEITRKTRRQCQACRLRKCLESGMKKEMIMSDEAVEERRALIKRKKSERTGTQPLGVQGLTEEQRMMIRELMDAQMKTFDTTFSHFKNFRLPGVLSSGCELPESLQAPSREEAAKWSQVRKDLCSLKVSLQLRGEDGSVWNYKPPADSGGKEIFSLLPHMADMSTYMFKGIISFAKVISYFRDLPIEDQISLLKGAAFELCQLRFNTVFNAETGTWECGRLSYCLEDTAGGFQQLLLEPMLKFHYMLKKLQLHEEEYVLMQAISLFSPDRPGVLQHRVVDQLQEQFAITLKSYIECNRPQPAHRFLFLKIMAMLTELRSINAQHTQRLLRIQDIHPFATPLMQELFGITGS
Summary of the method: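 PXR in vitro transactivation assay; maximal response expressed relative to 10 μM rifampicin set as 100%.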

[14] = Cardiotoxicity in unconscious telemeterized rabbit assessed as increase in QTcf time at 10 mg/kg; assay type: toxicity, organism-based, Oryctolagus cuniculus; settings: in vivo
[15] = target: Gamma-secretase (Homo sapiens) (UniProt Q96BI3+Q9NZ42+Q8WW43+P49768+Q92542+P49810); test: Modulation of gamma-secretase in human H4 cells overexpressing APP incubated assessed as increase in amyloid beta (1 to 37) secretion for 24 hrs by MALDI-TOF mass spectrometric analysis; assay type: cell-based; settings: filed as modulator
Summary of the method: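 H4-APPsw cells treated with compound; secreted Aβ species quantified by mass spectrometry; total Aβ1-x checked by ELISA up to 10 μM.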

[16] = Toxicity in Beagle dog assessed as NOAEL administered for 1 month; parameters: species or system Canis lupus familiaris; settings: in vivo, 730 h, time 1 months
[17] = Half life in cynomolgus monkey at 1 mg/kg, iv measured up to 24 hrs by LC-MS/MS analysis; assay type: ADME, organism-based, Macaca fascicularis; settings: in vivo
Summary of the method: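 Male Beagle dogs and male cynomolgus monkeys, 1 mg/kg by 5 min iv infusion in 9:1 PEG:EtOH, n=3.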

[18] = Cmax in Beagle dog at 300 mg/kg, po measured up to 24 hrs by LC-MS/MS analysis; assay type: ADME, organism-based, Canis lupus familiaris; parameters: route oral, dose 300 mg/kg, time >=24; settings: in vivo
Summary of the method: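 Dogs given an acute single oral dose of 300 mg/kg; plasma Cmax and AUC measured alongside bilirubin and other clinical pathology assessments.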

[19] = target: T2, UDP-glucuronosyltransferase 1A1 (Homo sapiens, UniProt P22309); test: Inhibition of human UGT1A1; assay type: ADME
T2 sequence (P22309 whole entry): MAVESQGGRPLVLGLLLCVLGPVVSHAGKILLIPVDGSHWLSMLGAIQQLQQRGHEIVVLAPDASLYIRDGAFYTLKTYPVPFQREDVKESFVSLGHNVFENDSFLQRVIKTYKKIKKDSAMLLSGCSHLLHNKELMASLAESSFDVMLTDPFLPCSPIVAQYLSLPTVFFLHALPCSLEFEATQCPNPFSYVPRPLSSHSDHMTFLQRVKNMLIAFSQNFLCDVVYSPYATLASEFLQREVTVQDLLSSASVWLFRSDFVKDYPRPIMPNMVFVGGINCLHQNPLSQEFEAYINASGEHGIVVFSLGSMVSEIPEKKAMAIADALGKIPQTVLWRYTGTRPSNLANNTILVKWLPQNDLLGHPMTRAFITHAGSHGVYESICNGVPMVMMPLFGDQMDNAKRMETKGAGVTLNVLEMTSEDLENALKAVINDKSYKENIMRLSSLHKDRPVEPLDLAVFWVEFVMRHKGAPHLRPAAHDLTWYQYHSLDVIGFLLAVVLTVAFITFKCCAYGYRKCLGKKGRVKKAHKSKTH

[20] = Induction of CYP3A4 mRNA expression in human hepatocytes at 3.3 to 10 uM relative to control; assay type: ADME, cell-based, Hepatocyte; settings: dose 3.3-10 µM
[21] = Metabolic stability in Beagle dog assessed as half life incubated for 24 hrs by LC-MS/MS analysis; assay type: ADME, Canis lupus familiaris
[22] = Hemodynamic activity in conscious telemeterized rat assessed as change in heart rate at >= 10 mg/kg; assay type: ADME, organism-based; settings: in vivo
[23] = target: Cytochrome P450 3A4 (Homo sapiens, UniProt P08684); test: Time dependent inhibition of CYP3A4 in human liver microsomes assessed as inactivation constant; assay type: ADME
[24] = Fraction unbound in Sprague-Dawley rat plasma measured after 24 hrs by LC-MS/MS analysis; assay type: ADME, cell-free
[25] = target: Voltage-gated inwardly rectifying potassium channel KCNH2 (Homo sapiens, UniProt Q12809); test: Inhibition of human ERG by patch clamp method
[26] = Reduction in amyloid beta (1 to 42) secretion in brain in triple transgenic LaFerla mouse at 30 mg/kg, po measured after 3 hrs relative to control; assay type: functional
Summary of the method: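 Triple transgenic LaFerla mice (APP Swedish, MAPT P301L, PSEN1 M146V) given 30 mg/kg po; brain Aβ1-42 measured 3 h postdose; n = 3.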

[27] = Oral bioavailability in Sprague-Dawley rat at 2 mg/kg dosed as nano suspension measured up to 24 hrs by LC-MS/MS analysis; assay type: ADME, organism-based; settings: in vivo; summary of the method: as §1

Cytochrome P450 3A4, sequence (P08684 whole entry): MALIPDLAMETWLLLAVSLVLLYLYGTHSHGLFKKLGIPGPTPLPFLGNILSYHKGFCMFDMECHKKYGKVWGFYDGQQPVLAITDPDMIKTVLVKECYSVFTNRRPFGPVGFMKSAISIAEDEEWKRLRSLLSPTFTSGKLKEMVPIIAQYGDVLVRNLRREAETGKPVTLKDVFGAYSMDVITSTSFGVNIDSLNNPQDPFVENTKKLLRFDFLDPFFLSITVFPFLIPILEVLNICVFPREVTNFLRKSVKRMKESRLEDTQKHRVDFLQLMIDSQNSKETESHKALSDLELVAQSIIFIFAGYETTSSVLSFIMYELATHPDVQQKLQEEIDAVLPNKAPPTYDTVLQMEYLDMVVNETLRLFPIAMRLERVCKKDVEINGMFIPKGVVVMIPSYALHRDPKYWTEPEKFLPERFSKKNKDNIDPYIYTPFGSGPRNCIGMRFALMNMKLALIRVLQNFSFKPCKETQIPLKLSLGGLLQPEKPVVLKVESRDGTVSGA
Voltage-gated inwardly rectifying potassium channel KCNH2, sequence (Q12809 whole entry): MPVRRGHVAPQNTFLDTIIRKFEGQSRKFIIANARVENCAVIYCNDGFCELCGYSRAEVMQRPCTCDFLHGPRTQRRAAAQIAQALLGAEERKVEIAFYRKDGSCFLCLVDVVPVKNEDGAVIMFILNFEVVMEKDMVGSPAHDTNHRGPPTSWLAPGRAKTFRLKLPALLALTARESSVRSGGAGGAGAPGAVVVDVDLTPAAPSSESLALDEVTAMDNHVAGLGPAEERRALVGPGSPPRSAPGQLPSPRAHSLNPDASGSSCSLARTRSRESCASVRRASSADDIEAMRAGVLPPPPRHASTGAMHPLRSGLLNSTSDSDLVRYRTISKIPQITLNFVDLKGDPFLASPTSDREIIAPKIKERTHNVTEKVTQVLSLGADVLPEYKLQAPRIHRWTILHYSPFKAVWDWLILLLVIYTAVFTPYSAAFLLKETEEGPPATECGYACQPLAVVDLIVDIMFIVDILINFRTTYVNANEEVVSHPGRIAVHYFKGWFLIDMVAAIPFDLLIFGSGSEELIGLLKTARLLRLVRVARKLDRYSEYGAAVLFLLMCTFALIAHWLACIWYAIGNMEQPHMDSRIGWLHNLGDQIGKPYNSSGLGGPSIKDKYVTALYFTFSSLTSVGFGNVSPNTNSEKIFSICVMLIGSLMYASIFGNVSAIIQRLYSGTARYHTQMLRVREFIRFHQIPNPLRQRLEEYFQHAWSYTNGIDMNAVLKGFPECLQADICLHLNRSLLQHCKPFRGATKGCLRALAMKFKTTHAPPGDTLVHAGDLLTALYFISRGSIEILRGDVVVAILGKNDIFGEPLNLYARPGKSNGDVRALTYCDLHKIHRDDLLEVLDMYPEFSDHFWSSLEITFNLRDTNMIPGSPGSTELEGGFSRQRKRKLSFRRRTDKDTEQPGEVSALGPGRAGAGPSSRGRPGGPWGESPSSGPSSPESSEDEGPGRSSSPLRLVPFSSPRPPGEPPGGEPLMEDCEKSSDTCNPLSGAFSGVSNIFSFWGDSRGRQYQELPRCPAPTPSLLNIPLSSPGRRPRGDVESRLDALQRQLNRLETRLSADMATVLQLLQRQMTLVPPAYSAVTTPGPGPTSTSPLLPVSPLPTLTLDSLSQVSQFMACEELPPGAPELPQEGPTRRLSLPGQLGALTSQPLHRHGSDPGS

CNc1nc(Nc2ccc(-n3cnc(C)n3)c(OC)c2)nc2c1CC[C@H]2c1ccc(F)cc1
Activity [1]: Non-Toxic
IC50 [2]: 5.5 nM
Vdss [3]: 6.1 L/kg
concentration at 5 h [4]: 1.4 µM
logD [5]: 4.34
solubility [6]: 19 µg/mL (≈ 42.6 µM)
AUC(0-t) at 24 h [7]: 4 µM·h
F [8]: 45%
Activity [9]: Non-Toxic
Vdss [10]: 2.3 L/kg
Activity [11]: Non-Toxic
pKa [12]: 5.9
Emax [13]: 36%
Time [14]: 3 ms
inhibition [15]: Active
NOAEL [16]: 150 mg/kg
t1/2 [17]: 2.9 h
Cmax [18]: 14 µM
IC50 [19]: 1400 nM
Activity [20]: 36%
t1/2 [21]: 0.45 h
Activity [22]: Non-Toxic
Kinact [23]: 0.47 min⁻¹
Fu [24]: 0.7%
IC50 [25]: 1200 nM
inhibition in vivo at 30 mg/kg [26]: 81%
F [27]: 98%
